25 compounds from ChEMBL document CHEMBL1125477, “Highly potent and selective heptapeptide antagonists of the neurokinin NK-2 receptor” (J Med Chem, 1992) can be followed below.

Molecules are shown by their SMILES.

In assay [1] the target is Substance-P receptor (Cavia porcellus) (UniProt P30547). The assay can be described thus: Compound was evaluated for antagonism of contractile response of guinea pig ileum longitudinal smooth muscle (GPI) at tachykinin receptor 1. The class given is functional, tissue-based. A digest of the protocol:
(§1)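 Isolated longitudinal smooth muscle of ileum from male Dunkin-Hartley guinea-pigs (300–600 g), killed by concussion and exsanguination. Contraction to SP methyl ester (NK-1 agonist). At least two control agonist curves, then one antagonist concentration per preparation. Concentration-ratio read graphically at half-maximal response. pK_B = log(CR−1) − log[antagonist]. Mean ± SE over four to eight tissues.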

In assay [2] the target is T1, Substance-K receptor (Rattus norvegicus) (UniProt P16610).
T1 sequence (whole entry): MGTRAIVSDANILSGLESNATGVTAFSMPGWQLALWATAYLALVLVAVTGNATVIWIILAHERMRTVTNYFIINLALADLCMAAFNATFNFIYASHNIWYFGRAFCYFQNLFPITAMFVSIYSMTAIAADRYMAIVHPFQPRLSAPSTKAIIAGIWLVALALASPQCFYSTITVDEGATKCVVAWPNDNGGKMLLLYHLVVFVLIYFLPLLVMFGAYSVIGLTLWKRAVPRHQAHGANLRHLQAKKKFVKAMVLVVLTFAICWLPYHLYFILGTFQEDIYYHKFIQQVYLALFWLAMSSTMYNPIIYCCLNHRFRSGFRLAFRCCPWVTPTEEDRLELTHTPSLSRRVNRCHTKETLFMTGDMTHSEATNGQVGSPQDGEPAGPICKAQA
The assay can be described thus: Compound was evaluated for antagonism of contractile response of rat colon muscularis mucosae (RC) at tachykinin receptor 2. The class given is functional, tissue-based. To be noted: Muscularis mucosa. In outline: (§2)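 Colon muscularis mucosae from male AHA rats (250–500 g), killed by concussion and exsanguination. Contraction to neurokinin A (NK-2). At least two control agonist curves, then a single antagonist concentration per tissue. Equiactive agonist concentration-ratio taken at half-maximal response. pK_B = log(CR−1) − log[antagonist]. Mean ± SE over four to eight preparations.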

Assay [3] deals with T2, Neuromedin-K receptor (Rattus norvegicus) (UniProt P16177).
T2 sequence (whole entry): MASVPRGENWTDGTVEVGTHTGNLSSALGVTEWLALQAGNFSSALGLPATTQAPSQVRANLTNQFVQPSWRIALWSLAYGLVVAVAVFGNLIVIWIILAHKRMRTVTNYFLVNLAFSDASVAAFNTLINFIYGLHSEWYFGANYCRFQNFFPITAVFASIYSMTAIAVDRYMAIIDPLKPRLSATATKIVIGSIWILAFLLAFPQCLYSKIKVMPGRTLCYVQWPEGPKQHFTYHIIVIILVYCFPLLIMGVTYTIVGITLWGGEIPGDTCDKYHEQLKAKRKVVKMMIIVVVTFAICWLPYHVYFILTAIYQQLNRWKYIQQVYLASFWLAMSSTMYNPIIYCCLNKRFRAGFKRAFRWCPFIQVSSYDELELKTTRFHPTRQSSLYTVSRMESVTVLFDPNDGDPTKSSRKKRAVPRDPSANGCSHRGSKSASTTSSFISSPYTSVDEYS
The assay can be described thus: Compound was evaluated for antagonism of contractile response of rat portal vein at tachykinin receptor 3. The class given is functional. A digest of the protocol: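 Everted portal vein from male AHA rats (250–500 g). Contraction to senktide (NK-3). Agonist curves were repeated at least twice before exposure to one antagonist concentration per preparation. Concentration-ratio estimated graphically at the half-maximal level. pK_B = log(CR−1) − log(molar antagonist). Mean ± SE of four to eight tissues.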

Assay [4] concerns the target Substance-P receptor (Cavia porcellus) (UniProt P30547). The assay can be described thus: Compound was evaluated for antagonism of contractile response of guinea pig ileum longitudinal smooth muscle (GPI) at Tachykinin receptor 1. The assay is classed as functional, tissue-based. In outline:
as §1

Assay [5] concerns the target T1, Substance-K receptor (Rattus norvegicus). The assay can be described thus: Compound was evaluated for antagonism of contractile response of rat colon muscularis mucosae (RC) at Tachykinin receptor 2. The following applies: Muscularis mucosa. The assay is classed as functional, tissue-based. In outline: as §2

Sequence of Substance-P receptor (Cavia porcellus) (P30547 whole entry): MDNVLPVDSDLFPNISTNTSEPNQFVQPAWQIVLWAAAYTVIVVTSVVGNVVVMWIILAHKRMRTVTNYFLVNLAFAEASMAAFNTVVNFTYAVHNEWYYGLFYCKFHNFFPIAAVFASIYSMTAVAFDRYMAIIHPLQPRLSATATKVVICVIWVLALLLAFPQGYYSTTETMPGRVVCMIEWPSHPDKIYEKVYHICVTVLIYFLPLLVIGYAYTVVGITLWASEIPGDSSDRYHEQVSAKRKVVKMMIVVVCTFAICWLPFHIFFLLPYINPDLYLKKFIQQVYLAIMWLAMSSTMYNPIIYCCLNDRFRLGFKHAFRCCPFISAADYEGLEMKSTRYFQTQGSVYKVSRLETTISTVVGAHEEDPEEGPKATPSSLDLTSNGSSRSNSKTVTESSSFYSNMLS

On to `CSCC[C@@H](NC(=O)[C@H](CC(C)C)NC(=O)[C@H]1CCCN1C(=O)[C@H](Cc1ccccc1)NC(=O)[C@@H](Cc1c[nH]c2ccccc12)NC(=O)[C@H](C)NC(=O)[C@@H](N)CCCN=C(N)N)C(N)=O`, for which the pKB in assay [1] is less than 4.6; in assay [2], 5.7; in assay [3] it was 4.9.

For `CCCC[C@H](NC(=O)[C@H](CC(C)C)NC(=O)[C@@H](Cc1c[nH]c2ccccc12)NC(=O)[C@H](Cc1ccccc1)NC(=O)[C@@H](Cc1c[nH]c2ccccc12)NC(=O)[C@H](CCC(N)=O)NC(=O)[C@@H](N)CCCN=C(N)N)C(N)=O`, the pKB is 6.4 in assay [1] and 5.7 in assay [2].

With `CCCC[C@H](NC(=O)[C@@H]1CCCN1C(=O)[C@H]1CCCN1C(=O)[C@H](Cc1ccccc1)NC(=O)[C@@H](Cc1c[nH]c2ccccc12)NC(=O)[C@H](C)NC(=O)[C@@H](CCCN=C(N)N)NC(=O)OC(C)(C)C)C(N)=O`, the pKB in assay [1] was found to be 5.7; in assay [2], 5.2.

Consider `CCCC[C@H](NC(=O)[C@H](CC(C)C)NC(=O)[C@@H](Cc1c[nH]c2ccccc12)NC(=O)[C@H](Cc1ccccc1)NC(=O)[C@@H](Cc1c[nH]c2ccccc12)NC(=O)[C@H](C)NC(=O)[C@@H](N)CCCN=C(N)N)C(N)=O`, for which the negative-log KB (pKB) in assay [1] was 6; in assay [2], 6.2; in assay [3], less than 4.6.

`CCCC[C@H](NC(=O)[C@@H]1CCCN1C(=O)[C@H]1CCCN1C(=O)[C@H](Cc1ccccc1)NC(=O)[C@@H](Cc1c[nH]c2ccccc12)NC(=O)[C@H](C)NC(=O)[C@H](N)CCC(=O)OCc1ccccc1)C(N)=O`: the negative logarithm of the KB (pKB) is less than 5.5 in assay [4] and 7.2 in assay [5].

In the case of `CCCC[C@H](NC(=O)[C@@H]1CCCN1C(=O)[C@H]1CCCN1C(=O)[C@H](Cc1ccccc1)NC(=O)[C@@H](Cc1c[nH]c2ccccc12)NC(=O)[C@H](C)NC(=O)[C@@H](N)CCCN=C(N)N)C(N)=O`, the figures for the pKB in assay [1], in assay [2] and in assay [3] were 4.7, 5.9 and less than 4.6, respectively.

In the case of `CCCC[C@H](NC(=O)[C@@H]1CCCN1C(=O)[C@H]1CCCN1C(=O)[C@H](Cc1ccccc1)NC(=O)[C@@H](Cc1c[nH]c2ccccc12)NC(=O)[C@H](C)NC(=O)[C@H](CCC(=O)O)NC(=O)OC(C)(C)C)C(N)=O`, the values for the pKB in assay [4] and in assay [5] were less than 4.5 and 6.5, respectively.

Take `CCCC[C@H](NC(=O)[C@@H]1CCCN1C(=O)[C@H]1CCCN1C(=O)[C@H](Cc1ccccc1)NC(=O)[C@@H](C)NC(=O)[C@H](C)NC(=O)[C@H](CCCN=C(N)N)NC(=O)OC(C)(C)C)C(N)=O`: the pKB in assay [1] amounted to 4.8; in assay [2], 5.6.

On to `CCCC[C@H](NC(=O)[C@@H]1CCCN1C(=O)[C@H]1CCCN1C(=O)[C@H](Cc1ccccc1)NC(=O)[C@@H](Cc1c[nH]c2ccccc12)NC(=O)[C@H](C)NC(=O)[C@H](CCC(=O)OCc1ccccc1)NC(=O)OC(C)(C)C)C(N)=O`, for which the pKB in assay [1] was 6.6; in assay [2], 7.4.

Consider `CCCC[C@H](NC(=O)C1CCCN1C(=O)[C@H]1CCCN1C(=O)[C@H](Cc1ccccc1)NC(=O)[C@@H](Cc1c[nH]c2ccccc12)NC(=O)CCCCNC(=O)OC(C)(C)C)C(N)=O` (some centres not stated), for which the pKB in assay [5] was found to be 7.6.

Regarding `CCCC[C@H](NC(=O)[C@@H]1CCCN1C(=O)[C@H]1CCCN1C(=O)[C@H](Cc1ccccc1)NC(=O)[C@@H](Cc1ccccc1)NC(=O)[C@H](C)NC(=O)[C@H](CCCN=C(N)N)NC(=O)OC(C)(C)C)C(N)=O`, the negative-log KB (pKB) in assay [2] amounted to 6.4.

Turning to `CNC(=O)[C@@H]1CCCN1C(=O)[C@H]1CCCN1C(=O)[C@H](Cc1ccccc1)NC(=O)[C@@H](Cc1c[nH]c2ccccc12)NC(=O)[C@H](C)NC(=O)[C@H](CCCN=C(N)N)NC(=O)OC(C)(C)C`, the figures for the pKB in assay [1] and in assay [2] were 5.1 and 7.5, respectively.

`CCCC[C@H](NC(=O)[C@@H]1CCCN1C(=O)[C@H]1CCCN1C(=O)[C@H](Cc1ccccc1)NC(=O)[C@@H](Cc1c[nH]c2ccccc12)NC(=O)[C@H](C)NC(=O)[C@@H](CCC(=O)OCc1ccccc1)NC(=O)OC(C)(C)C)C(N)=O`: the negative logarithm of the KB (pKB) came out at 6 in assay [1] and 7.1 in assay [2].

As for `CCCC[C@H](NC(=O)[C@@H]1CCCN1C(=O)[C@H]1CCCN1C(=O)[C@H](Cc1ccccc1)NC(=O)[C@@H](Cc1c[nH]c2ccccc12)NC(=O)[C@H](C)NC(=O)[C@H](CCCN=C(N)N)NC(=O)OC(C)(C)C)C(N)=O`, the pKB in assay [1] is 5.8; in assay [2], 8.2; in assay [3], less than 4.6.

For the compound `CCCC[C@H](NC(=O)[C@@H]1CCCN1C(=O)[C@H]1CCCN1C(=O)[C@H](Cc1ccccc1)NC(=O)[C@@H](Cc1c[nH]c2ccccc12)NC(=O)[C@H](C)NC(=O)[C@H](CCCN=C(N)N)NC(=O)OCc1ccccc1)C(N)=O`, the pKB in assay [1] is 6.7; in assay [2] it was 7.5.

In the case of `C[C@H](NC(=O)[C@H](CCCN=C(N)N)NC(=O)OC(C)(C)C)C(=O)N[C@H](Cc1c[nH]c2ccccc12)C(=O)N[C@@H](Cc1ccccc1)C(=O)N1CCC[C@@H]1C(=O)N1CCC[C@H]1C(=O)NCC(N)=O`, the negative logarithm of the KB (pKB) in assay [1] was found to be 5.3; in assay [2], 7.

Take `CSCC[C@H](NC(=O)[C@@H]1CCCN1C(=O)[C@H]1CCCN1C(=O)[C@H](Cc1ccccc1)NC(=O)[C@@H](Cc1c[nH]c2ccccc12)NC(=O)[C@H](C)NC(=O)[C@H](CCCN=C(N)N)NC(=O)OC(C)(C)C)C(N)=O`: the negative logarithm of the KB (pKB) was less than 4.5 in assay [1] and 6.2 in assay [2].

For `CCCC[C@H](NC(=O)[C@@H]1CCCN1C(=O)[C@H]1CCCN1C(=O)[C@H](Cc1ccccc1)NC(=O)[C@@H](Cc1c[nH]c2ccccc12)NC(=O)[C@H](C)NC(=O)[C@H](CCCN=C(N)N)NC(C)=O)C(N)=O`, the values for the pKB in assay [1] and in assay [2] were 4.6 and 5.6, respectively.

Take `CCCC[C@H](NC(=O)[C@@H]1CCCN1C(=O)[C@H]1CCCN1C(=O)[C@H](Cc1ccccc1)NC(=O)[C@@H](Cc1c[nH]c2ccccc12)NC(=O)[C@H](C)NC(=O)[C@H](CCCCN)NC(=O)OC(C)(C)C)C(N)=O`: the negative-log KB (pKB) in assay [4] worked out at 4.8; in assay [5], 7.1.

For the compound `CCCC[C@H](NC(=O)[C@@H]1CCCN1C(=O)[C@H]1N(C(=O)[C@H](Cc2ccccc2)NC(=O)[C@@H](Cc2c[nH]c3ccccc23)NC(=O)[C@H](C)NC(=O)[C@@H](N)CCCN=C(N)N)CSC1(C)C)C(N)=O`, the values for the negative logarithm of the KB (pKB) in assay [4] and in assay [5] were 4.7 and 5.9, respectively.

`CCCCCNC(=O)[C@@H]1CCCN1C(=O)[C@H]1CCCN1C(=O)[C@H](Cc1ccccc1)NC(=O)[C@@H](Cc1c[nH]c2ccccc12)NC(=O)[C@H](C)NC(=O)[C@H](CCCN=C(N)N)NC(=O)OC(C)(C)C`: the pKB in assay [1] was 5.8; in assay [2] it was 7.6.

Consider `CCCC[C@H](NC(=O)[C@@H]1CCCN1C(=O)[C@H]1CCCN1C(=O)[C@H](Cc1ccccc1)NC(=O)[C@H](Cc1c[nH]c2ccccc12)NC(=O)[C@H](C)NC(=O)[C@H](CCCN=C(N)N)NC(=O)OC(C)(C)C)C(N)=O`, for which the pKB in assay [1] is less than 5; in assay [2] it was 6.4.

As to `CCCC[C@H](NC(=O)[C@@H]1CCCN1C(=O)[C@H]1CCCN1C(=O)[C@H](Cc1ccccc1)NC(=O)[C@H]1CCCN1C(=O)[C@H](C)NC(=O)[C@H](CCCN=C(N)N)NC(=O)OC(C)(C)C)C(N)=O`, the values for the pKB in assay [1] and in assay [2] were 4.5 and 5.2, respectively.

For `CCCC[C@H](NC(=O)[C@H](CC(C)C)NC(=O)[C@@H](Cc1c[nH]c2ccccc12)NC(=O)[C@H](Cc1ccccc1)NC(=O)[C@@H](Cc1c[nH]c2ccccc12)NC(=O)[C@H](CCC(N)=O)NC(=O)[C@H](CCCN=C(N)N)NC(=O)OC(C)(C)C)C(N)=O`, the negative-log KB (pKB) worked out at 7.1 in assay [1] and 6.5 in assay [2].

Turning to `CCCC[C@H](NC(=O)[C@H](CC(C)C)NC(=O)[C@@H](Cc1c[nH]c2ccccc12)NC(=O)[C@H](Cc1ccccc1)NC(=O)[C@@H](Cc1c[nH]c2ccccc12)NC(=O)[C@H](C)NC(=O)[C@H](CCCN=C(N)N)NC(=O)OC(C)(C)C)C(N)=O`, the pKB in assay [1] came to 6.9; in assay [2] it was 6.5.

As a reminder, the pKB is the negative decadic logarithm of the KB, by convention in mol/L. Higher therefore signals a low KB.
